Published values gathered from unrelated publications.
Target: Aurora kinase B (AURKB, Homo sapiens, UniProt Q96GD4)

SMILES | test | setting | remaining binding
O=C(NCC1CCOCC1)c1n[nH]cc1NC(=O)c1c(F)cccc1F | binding, competition with immobilised ligand | 1 µM | 78%
CN(c1nccc(-c2cnn3ncccc23)n1)C1CC1 | binding | 1 µM | 100%
COc1ccc2c(O[C@@H]3C[C@H]4C(=O)N[C@]5(C(=O)O)CC5/C=C\CCCCC[C@H](NC(=O)OC5CCCC5)C(=O)N4C3)cc(-c3csc(NC(=O)C(C)C)n3)nc2c1C (stereo partly shown) | cell-free assay, competition with immobilised ligand | 1 µM | 91%
CN(C)c1ncc(F)c(-c2cnn3ncccc23)n1 | binding | 1 µM | 77%
C[C@@H](c1ccc(-n2cnc3c(N)ncnc32)cc1)N1CCc2nn(C)c(Cc3ccccc3)c2C1=O | binding, competition with immobilised ligand | 0.1 µM | 65%
CN([C@@H]1CCc2c(CC(=O)O)c3ccccc3n2C1)S(=O)(=O)c1ccc(F)cc1 | cell-free assay, competition with immobilised ligand | 1 µM | 91%
CC(C)(C)c1ccc(-c2nc(CBr)nn2-c2cccc(O)c2)cc1 | cell-free assay, competition with immobilised ligand | 10 µM | 69%
N[C@@H]1CCN(c2nccc(-c3cnn4ncccc34)n2)C1 | binding | 1 µM | 99%
CCC(=O)N[C@H]1CC[C@@H](C(=O)N(C)c2ccc(-c3nc4ccccc4o3)cc2)C1 | cell-free assay, competition with immobilised ligand | 1 µM | 83%
CN(C)c1nccc(-c2cnc3ncccn23)n1 | binding | 1 µM | 76%
O=C(c1ccc(Nc2ncc(Cl)c(-c3cc4ccccc4s3)n2)cc1)N1CCC(N2CCCC2)CC1 | binding, competition with immobilised ligand | 1 µM | 17%
C[C@@H]1CN(c2ccc3ncc(-c4ccc5[nH]nc(C6CC6)c5c4)n3n2)C[C@H](C)O1 | binding, competition with immobilised ligand | 50 nM | 100%
CC1=C(C#N)[C@@H](c2ccc3[nH]nc(C)c3c2)C(C#N)=C(c2ccc(Cl)cc2)N1 | cell-free assay, competition with immobilised ligand | 1 µM | 82.9%
COc1ccnn2ncc(-c3ccnc(N(C)C)n3)c12 | binding | 1 µM | 100%
O=C(c1ccc(Nc2ncc(Cl)c(-c3ccc(Cl)s3)n2)cc1)N1CCC(N2CCCC2)CC1 | binding, competition with immobilised ligand | 1 µM | 8.3%
CN(c1ccnc(CNc2nc(Nc3ccc4c(c3)CC(=O)N4)ncc2C(F)(F)F)n1)S(C)(=O)=O | cell-free assay, competition with immobilised ligand | 1 µM | 9.9%
Nc1ncc2c(n1)-c1c([nH]c3ccc(C#CC4CC4)cc13)CCCC2 | binding, competition with immobilised ligand | 1 µM | 43%
C=CC(=O)N1CCC(C(=O)NCC(=O)N2CCN(c3nc(-c4cnc(N)nc4C(F)F)nc(N4CCOCC4)n3)CC2)CC1 | binding, competition with immobilised ligand | 1 µM | 56%
N#Cc1ccccc1CSc1nnc2c(n1)[nH]c1ccccc12 | binding, competition with immobilised ligand | 10 µM | 100%
C[C@@H]1CN(c2cc(-c3n[nH]c4ccc(OC5(C)CC5)cc34)ncn2)C[C@H](C)O1 | cell-free assay, competition with immobilised ligand | 0.1 µM | 73%
O=C(c1ccc(Nc2nccc(-c3cc4ccccc4s3)n2)cc1)N1CCC(N2CCCC2)CC1 | binding, competition with immobilised ligand | 1 µM | 63%
COc1cnc(Nc2cccc(S(N)(=O)=O)c2)nc1N1CCN(c2ccccc2)C(=O)C1 | binding, competition with immobilised ligand | 1 µM | 63%
